# Results gathered from unrelated publications.
# Target: Activin receptor type-2A (ACVR2A, Homo sapiens, UniProt P27037)
SMILES,assay,conditions,remaining binding [%]
Cc1cnn2ncc(-c3ccnc(N(C)C)n3)c2c1,binding,1 µM,74
COc1ncc2cc3ccccc3nc2c1C#N,"cell-free assay, competition with immobilised ligand",5 µM,85
COc1cnc(Nc2cccc(S(N)(=O)=O)c2)nc1N1CCN(c2ccccc2)C(=O)C1,"binding, competition with immobilised ligand",1 µM,100
CN(C)CC#Cc1ccc(OCCCc2sc(N3CCc4cccc(C(=O)Nc5nc6ccccc6s5)c4C3)nc2C(=O)O)c(F)c1,"cell-free assay, competition with immobilised ligand",1 µM,94
O=C(NCCCN1CCOCC1)c1ccc(Nc2nccc(-c3cc4ccccc4s3)n2)cc1,"binding, competition with immobilised ligand",1 µM,58
O=C1CCc2cc(Nc3cc(OC4CCOCC4)c([N+](=O)[O-])cc3Cl)ccc2N1,"cell-free assay, competition with immobilised ligand",1 µM,81
C[C@@H]1CCN(c2nccc(-c3cnn4ncccc34)n2)C1,binding,1 µM,100
c1cncc(-c2cccc(Nc3nccc(NC4CCCCC4)n3)c2)c1,"binding, competition with immobilised ligand",10 µM,70
CN(c1nccc(-c2cnn3ncccc23)n1)C1CC1,binding,1 µM,100
O=C(NCCCC1CCCCC1)c1ccc(CNC(=O)c2cnn(-c3ccccc3)c2C(F)(F)F)cc1,"cell-free assay, competition with immobilised ligand",0.1 µM,83
O=C(c1ccc(Nc2ncc(Cl)c(-c3ccc(Cl)s3)n2)cc1)N1CCC(N2CCCC2)CC1,"binding, competition with immobilised ligand",1 µM,71
CN(C)c1nccc(-c2cnc3ncccn23)n1,binding,1 µM,100
COc1cnc(Nc2cccc(S(N)(=O)=O)c2)nc1N1CCN(c2ccccc2)CC1,"binding, competition with immobilised ligand",1 µM,97
Cc1cnc(Nc2ccc(C(=O)N3CCC(N4CCCC4)CC3)cc2)nc1-c1cc2ccccc2s1,"binding, competition with immobilised ligand",1 µM,69
O=C(Nc1c[nH]nc1C(=O)NC1CCNCC1)c1cc(F)cc(F)c1,"binding, competition with immobilised ligand",1 µM,100
O=c1nc(-c2ccccn2)sc2ccccc12,"cell-free assay, competition with immobilised ligand",1 µM,91
C[C@@H](c1ccc(-n2cnc3c(N)ncnc32)cc1)N1CCc2nn(C)c(Cc3ccccc3)c2C1=O,"binding, competition with immobilised ligand",0.1 µM,92
O=C(Nc1cccnn1)N1CCC(=Cc2cccc(Oc3ccc(C(F)(F)F)cn3)c2)CC1,"cell-free assay, competition with immobilised ligand",1 µM,100
N[C@H]1CCN(c2nccc(-c3cnn4ncccc34)n2)C1,binding,1 µM,100
O=C(NCc1ncc(C(F)(F)F)cc1Cl)c1ccc2c(c1)C1(CCS(=O)(=O)CC1)[C@@H](C1CC1)N2S(=O)(=O)c1ccc(F)cc1,"cell-free assay, competition with immobilised ligand",1 µM,100
CN(C)c1ncc(F)c(-c2cnn3ncccc23)n1,binding,1 µM,95
FC(F)(F)Oc1cccc(-c2cnc3ccc(-c4ccncc4)nn23)c1,"cell-free assay, competition with immobilised ligand",5 µM,77
